Measurements as given in ChEMBL document CHEMBL1126286, “Oral hypoglycemic agents. Pyrimido[1,2-a]indoles and related compounds” (1992).

Tests used:
Type in all cases: functional
Rattus norvegicus [1] = assay: Hypoglycemic activity was tested in rats at a standard dose of 100 mg/kg and calculated as percent of vehicle control after 4 hours (six rats per group)
In short: (§1)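 Fed male Sprague-Dawley CD rats (280-320 g), six per group, 100 mg/kg po as solution in water or suspension in 0.5% carboxymethylcellulose (1 mL/kg); parallel vehicle controls. Tail-vein blood (0.3 mL) taken 2 and 4 h post-dose into EDTA and Trasylol; plasma glucose by glucose oxidase-peroxidase, expressed as percent of vehicle control; Student-Newman-Keuls test for significance.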

Rattus norvegicus [2] = assay: Hypoglycemic activity was tested in rats at a standard dose of 100 mg/kg and calculated as percent of vehicle control after 2 hours (six rats per group); in short: as §1
Rattus norvegicus [3] = species on record: Rattus norvegicus; assay: Potency to dissociate hypoglycemic activity relative to compound 38
In short: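 Three-point oral dose-response in fed male Sprague-Dawley CD rats, eight per group, with the reference standard run alongside; 10, 30 and 100 mg/kg po (some studies 10, 20, 50 mg/kg). Rats exsanguinated by decapitation at 4 h; blood into EDTA and Trasylol, plasma glucose by glucose oxidase-peroxidase; potency relative to standard.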

SMILES | Blood glucose (Rattus norvegicus [1]) | Blood glucose (Rattus norvegicus [2]) | Relative potency (Rattus norvegicus [3]) | Blood glucose (Rattus norvegicus [1]; 100 mg/kg) | Blood glucose (Rattus norvegicus [2]; 100 mg/kg)
CC1(C)CN=C2N(C1)c1ccccc1C2(O)CCCCOCc1ccccc1.Cl (stereo unspecified) | 91% | 76% |  |  | 
CC(C)CC1(O)C2=NCCCN2c2ccccc21.Cl (stereo unspecified) | 86% | 79% |  |  | 
CC1(C)CN=C2N(C1)c1ccccc1C2(O)CC1CCCCC1.Cl (stereo unspecified) | 84% | 79% |  |  | 
CC1(C)CN=C2N(C1)c1ccccc1C2(N)c1ccccc1.Cl.Cl (stereo unspecified) | 68% | 78% | 0.9 |  | 
COC(C)CCC1(O)C2=NCCCN2c2ccccc21.Cl (stereo unspecified) | 95% | 88% |  |  | 
CCCC(=O)NC1(c2ccccc2)C2=NCC(C)(C)CN2c2ccccc21.Cl (stereo unspecified) | 77% | 101% |  |  | 
Cl.OC1(c2cccc(Cl)c2)C2=NCCCN2c2ccccc21 (stereo unspecified) | 84% | 99% |  |  | 
CCCCC1(O)C2=NCC(C)(C)CN2c2ccccc21.Cl (stereo unspecified) | 67% | 58% |  |  | 
CCC1(O)C2=NCC(C)(C)CN2c2ccccc21.Cl (stereo unspecified) | 93% | 89% |  |  | 
CC1(C)CN=C2N(C1)c1ccccc1C2(NC(=O)c1ccccc1)c1ccccc1.Cl (stereo unspecified) | 116% | 104% |  |  | 
CCOCCCCC1(O)C2=NCC(C)(C)CN2c2ccccc21.Cl (stereo unspecified) | 86% | 88% |  |  | 
CC(C)(C)CC1(O)C2=NCC(C)(C)CN2c2ccccc21.Cl (stereo unspecified) | 81% | 68% | 0.65 |  | 
CC1(C)CN=C2N(C1)c1ccccc1C2(O)C1CC1.Cl (stereo unspecified) | 81% | 83% | 0.11 |  | 
CC(CCC1(O)C2=NCCCN2c2ccccc21)c1ccccc1.Cl (stereo unspecified) | 88% | 99% |  |  | 
Cl.OCC#CC1(O)C2=NCCCN2c2ccccc21 (stereo unspecified) | 94% | 94% |  |  | 
COCCCCC1(O)C2=NCCCN2c2ccccc21.Cl (stereo unspecified) | 87% | 86% |  |  | 
Cl.Cl.OC1(c2ccccc2)C2=NCC3(CCNCC3)CN2c2ccccc21 (stereo unspecified) | 92% | 102% |  |  | 
Cl.OC1(c2ccc3ccccc3c2)C2=NCCCN2c2ccccc21 (stereo unspecified) | 64% | 88% | 0.01 |  | 
Cl.OC1(c2ccccc2)C2=NCC3(CCCCC3)CN2c2ccccc21 (single isomer, unassigned; (+)) |  |  |  | 69% | 82%
Cl.OC1(CC2CCCCC2)C2=NCCCN2c2ccccc21 (stereo unspecified) | 81% | 77% | 0.12 |  | 
CCOCCCCC1(O)C2=NCCCN2c2ccccc21.Cl (stereo unspecified) | 96% | 100% |  |  | 
CCCCCCC1(O)C2=NCC(C)(C)CN2c2ccccc21.Cl (stereo unspecified) | 107% | 103% |  |  | 
CC(=O)NC1(c2ccccc2)C2=NCC(C)(C)CN2c2ccccc21.Cl (stereo unspecified) | 77% | 85% | 0.03 |  | 
CC(=O)NC1(c2ccc3ccccc3c2)C2=NCCCN2c2ccccc21.Cl (stereo unspecified) | 100% | 104% |  |  | 

SMILES | Blood glucose (Rattus norvegicus [1]) | Blood glucose (Rattus norvegicus [2]) | Relative potency (Rattus norvegicus [3]) | Blood glucose (Rattus norvegicus [1]; 100 mg/kg) | Blood glucose (Rattus norvegicus [2]; 100 mg/kg)
Cl.Cl.NC1(c2ccccc2)C2=NCCCN2c2ccccc21 (stereo unspecified) | 93% | 84% | 0.47 |  | 
CC(C)CCC1(O)C2=NCC(C)(C)CN2c2ccccc21.Cl (stereo unspecified) | 78% | 65% |  |  | 
Cc1ccc(S(=O)(=O)NC(=O)NC2(c3ccccc3)C3=NCC(C)(C)CN3c3ccccc32)cc1.Cl (stereo unspecified) | 90% | 101% |  |  | 
Cl.OC1(c2ccccc2)C2=NCC3(CCCC3)CN2c2ccccc21 (stereo unspecified) | 71% | 75% | 0.1 |  | 
COCC(C)CC1(O)C2=NCCCN2c2ccccc21.Cl (stereo unspecified) | 98% | 94% |  |  | 
CC(=O)NC1(c2ccccc2)C2=NCCCCN2c2ccccc21.Cl (stereo unspecified) | 73% | 86% | 0.13 |  | 
CC(C)CC1(O)C2=NCC(C)(C)CN2c2ccccc21.Cl (stereo unspecified) | 77% | 88% | 0.69 |  | 
CC(=O)NC1(c2cccc(Cl)c2)C2=NCCCN2c2ccccc21.Cl (stereo unspecified) | 85% | 89% | 0.5 |  | 
CC(=O)NC1(c2ccccc2)C2=NCCCN2c2ccccc21.Cl (stereo unspecified) | 75% | 76% | 0.03 |  | 
C=CCC1(O)C2=NCC(C)(C)CN2c2ccccc21.Cl (stereo unspecified) | 74% | 86% |  |  | 
Cl.NC1(c2cccc(Cl)c2)C2=NCCCN2c2ccccc21 (stereo unspecified) | 84% | 95% |  |  | 
CCCCC1(O)C2=NCC3(CCCCC3)CN2c2ccccc21.Cl (stereo unspecified) | 68% | 60% | 3.69 |  | 
COCC(C)CC1(O)C2=NCC(C)(C)CN2c2ccccc21.Cl (stereo unspecified) | 72% | 73% | 0.47 |  | 
CCC(CC)CC1(O)C2=NCCCN2c2ccccc21.Cl (stereo unspecified) | 68% | 82% | 0.86 |  | 
CC1(C)CN=C2N(C1)c1ccccc1C2(O)c1ccccc1.Cl (stereo unspecified) | 75% | 90% | 1 |  | 
CC(=O)NC1(c2ccccc2)C2=NCC3(CCCC3)CN2c2ccccc21.Cl (stereo unspecified) | 90% | 99% |  |  | 
Cl.OC1(c2ccccc2)C2=NCC3(CCCCCC3)CN2c2ccccc21 (stereo unspecified) | 76% | 87% | 0.3 |  | 
Cl.OC1(c2ccccc2)C2=NCCCN2c2ccccc21 (stereo unspecified) | 82% | 86% | 0.52 |  | 
Cl.OC1(c2ccccc2)C2=NCC3(CCCCC3)CN2c2ccccc21 (single isomer, unassigned; (-)) |  |  |  | 71% | 81%
CC1(C)CN=C2N(C1)c1ccccc1C2(NS(C)(=O)=O)c1ccccc1.Cl (stereo unspecified) | 67% | 76% | 0.04 |  | 
COC(C)CCC1(O)C2=NCC(C)(C)CN2c2ccccc21.Cl (stereo unspecified) | 73% | 69% | 1.1 |  | 
Cl.OC1(c2ccccc2)C2=NCC3(CCCCC3)CN2c2ccccc21 (stereo unspecified) |  |  | 1.33 | 60% | 78%
COCCCCC1(O)C2=NCC(C)(C)CN2c2ccccc21.Cl (stereo unspecified) | 87% | 79% | 0.05 |  | 
